Test results: ChEMBL document CHEMBL1759857, “Synthesis and evaluation of isatin analogs as caspase-3 inhibitors: introduction of a hydrophilic group increases potency in a whole cell assay” (Bioorg Med Chem Lett, 2011)

Columns and labels:
Caspase-3 [1] = biological target: T1, Caspase-3 (Homo sapiens, UniProt P42574); experiment: Inhibition of human caspase 3 by fluorometric assay
T1 sequence (P42574 whole entry): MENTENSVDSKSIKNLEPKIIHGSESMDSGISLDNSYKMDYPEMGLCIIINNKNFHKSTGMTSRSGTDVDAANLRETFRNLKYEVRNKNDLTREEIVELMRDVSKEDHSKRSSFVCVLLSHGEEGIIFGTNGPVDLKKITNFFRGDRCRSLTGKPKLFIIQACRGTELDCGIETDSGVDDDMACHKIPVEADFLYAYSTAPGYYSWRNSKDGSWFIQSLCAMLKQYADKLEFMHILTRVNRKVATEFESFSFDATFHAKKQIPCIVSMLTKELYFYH
Method in brief: (§1)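 Recombinant caspases were tested in a standard fluorometric enzyme assay. IC50 is reported as mean ± SD of at least three independent assays.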

Caspase-1 = biological target: T2, Caspase-1 (Homo sapiens, UniProt P29466); experiment: Inhibition of caspase 1 by fluorometric assay; method in brief: as §1
T2 sequence (P29466 whole entry): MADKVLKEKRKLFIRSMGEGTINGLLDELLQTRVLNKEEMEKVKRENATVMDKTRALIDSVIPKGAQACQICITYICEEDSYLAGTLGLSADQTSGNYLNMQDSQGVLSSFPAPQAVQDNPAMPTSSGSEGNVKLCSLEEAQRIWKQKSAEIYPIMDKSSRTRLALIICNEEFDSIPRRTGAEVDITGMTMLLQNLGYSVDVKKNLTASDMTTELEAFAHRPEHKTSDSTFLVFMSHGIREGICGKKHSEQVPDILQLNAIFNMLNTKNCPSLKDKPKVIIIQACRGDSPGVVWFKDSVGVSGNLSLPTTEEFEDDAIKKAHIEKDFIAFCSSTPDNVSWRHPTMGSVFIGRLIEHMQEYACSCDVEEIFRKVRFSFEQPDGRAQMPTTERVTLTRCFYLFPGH

Caspase-7 = biological target: T3, Caspase-7 (Homo sapiens, UniProt P55210); experiment: Inhibition of caspase 7 by fluorometric assay
T3 sequence (P55210 whole entry): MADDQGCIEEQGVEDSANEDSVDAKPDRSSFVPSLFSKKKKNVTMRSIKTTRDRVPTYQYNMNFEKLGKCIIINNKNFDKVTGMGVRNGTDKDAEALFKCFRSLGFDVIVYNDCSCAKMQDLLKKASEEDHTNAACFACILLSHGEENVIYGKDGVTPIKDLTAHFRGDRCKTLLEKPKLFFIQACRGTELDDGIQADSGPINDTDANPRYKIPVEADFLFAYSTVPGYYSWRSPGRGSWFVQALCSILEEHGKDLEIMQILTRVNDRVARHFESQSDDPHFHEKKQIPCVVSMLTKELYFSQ

Caspase-8 = Caspase-8 (Homo sapiens, UniProt Q14790); experiment: Inhibition of caspase 8 by fluorometric assay; method in brief: as §1
Caspase-6 = biological target: T4, Caspase-6 (Homo sapiens, UniProt P55212); experiment: Inhibition of caspase 6 by fluorometric assay; method in brief: as §1
T4 sequence (P55212 whole entry): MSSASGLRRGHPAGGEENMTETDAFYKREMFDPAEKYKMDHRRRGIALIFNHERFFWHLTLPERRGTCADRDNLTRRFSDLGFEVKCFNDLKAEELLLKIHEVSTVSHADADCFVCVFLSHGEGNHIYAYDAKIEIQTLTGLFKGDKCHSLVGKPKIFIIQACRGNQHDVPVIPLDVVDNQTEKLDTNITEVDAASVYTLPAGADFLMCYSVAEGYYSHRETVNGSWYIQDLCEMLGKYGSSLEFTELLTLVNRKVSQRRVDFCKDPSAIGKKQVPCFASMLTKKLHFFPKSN

Caspase-3 [2] = biological target: T1, Caspase-3; experiment: Inhibition of staurosporine induced activation of caspase 3 activation in human Hela cells assessed as hydrolysis of Z-DEVD-R110 substrate by microplate fluorescence assay; assay type: cell-based
Method in brief: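 HeLa cells were seeded at 1-2×10^4 per well and left to adhere overnight at 37°C in 5% CO2. […] A homogeneous caspase-3/7 kit with cell-permeable Z-DEVD-R110 was then used, reading fluorescence at ex 485/em 535 nm. EC50 was taken from dose-response curves, as mean ± SD of ≥3 independent experiments.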

Chain of Caspase-8 (Q14790 217-374 limits assumed): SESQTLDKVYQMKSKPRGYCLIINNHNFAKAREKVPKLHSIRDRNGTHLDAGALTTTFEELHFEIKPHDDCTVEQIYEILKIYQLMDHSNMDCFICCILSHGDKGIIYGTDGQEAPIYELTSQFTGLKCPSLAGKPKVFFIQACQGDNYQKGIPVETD
Chain of Caspase-8 (Q14790 385-479 limits assumed): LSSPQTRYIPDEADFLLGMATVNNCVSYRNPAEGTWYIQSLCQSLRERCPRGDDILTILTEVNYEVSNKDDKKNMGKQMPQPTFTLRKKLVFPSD

IC50 (Caspase-3 [1]) [µM] | IC50 (Caspase-1) [µM] | IC50 (Caspase-7) [µM] | IC50 (Caspase-8) [µM] | IC50 (Caspase-6) [µM] | EC50 (Caspase-3 [2]) [µM] | SMILES
0.0086 | > 20 | 0.0261 | > 25 | 4.93 | 2 | O=C1C(=O)N(Cc2ccc(OCCF)cc2)c2ccc(S(=O)(=O)N3CC[C@H]3COc3ccccc3)cc21
0.0279 | > 50 | 0.0289 | > 50 | > 10 | 2.15 | O=C1C(=O)N(Cc2ccc(OCCOCCF)cc2)c2ccc(S(=O)(=O)N3CC[C@H]3COc3ccccc3)cc21
0.0269 | > 25 | 0.0192 | > 50 | 2.99 | – | O=C1C(=O)N(Cc2ccc(OCCOCCOCCF)cc2)c2ccc(S(=O)(=O)N3CC[C@H]3COc3ccccc3)cc21
0.0109 | > 25 | 0.0119 | > 50 | > 10 | 1.69 | O=C1C(=O)N(Cc2ccc(OCCOCCF)cc2)c2ccc(S(=O)(=O)N3CCC[C@H]3COc3ccccc3)cc21
0.0137 | > 50 | 0.0176 | > 50 | 7.67 | 1.3 | O=C1C(=O)N(Cc2ccc(OCCOCCOCCF)cc2)c2ccc(S(=O)(=O)N3CCC[C@H]3COc3ccccc3)cc21
0.0224 | 4.78 | 0.292 | > 25 | 0.747 | – | N#CC(C#N)=C1C(=O)N(Cc2ccc(OCCF)cc2)c2ccc(S(=O)(=O)N3CC[C@H]3COc3ccccc3)cc21
0.0244 | 5.73 | 0.0683 | > 50 | 1.01 | – | N#CC(C#N)=C1C(=O)N(Cc2ccc(OCCOCCF)cc2)c2ccc(S(=O)(=O)N3CC[C@H]3COc3ccccc3)cc21
0.0071 | 2.9 | 0.045 | > 50 | 0.509 | – | N#CC(C#N)=C1C(=O)N(Cc2ccc(OCCF)cc2)c2ccc(S(=O)(=O)N3CC[C@H]3COc3cccnc3)cc21
0.0183 | > 10 | 0.0963 | > 50 | 0.927 | – | N#CC(C#N)=C1C(=O)N(Cc2ccc(OCCF)cc2)c2ccc(S(=O)(=O)N3CCC[C@H]3COc3ccccc3)cc21
0.0233 | > 10 | 0.07 | > 50 | 1.16 | – | N#CC(C#N)=C1C(=O)N(Cc2ccc(OCCOCCF)cc2)c2ccc(S(=O)(=O)N3CCC[C@H]3COc3ccccc3)cc21
0.0075 | 3.5 | 0.0265 | > 50 | 0.77 | – | N#CC(C#N)=C1C(=O)N(Cc2ccc(OCCF)cc2)c2ccc(S(=O)(=O)N3CCC[C@H]3COc3cccnc3)cc21
0.011 | > 20 | 0.018 | > 50 | 6.95 | 0.8 | O=C1C(=O)N(Cc2cn(CCF)nn2)c2ccc(S(=O)(=O)N3CC[C@H]3COc3ccccc3)cc21
0.012 | > 50 | 0.0154 | > 50 | 3.48 | 1.39 | O=C1C(=O)N(Cc2ccc(OCCF)cc2)c2ccc(S(=O)(=O)N3CC[C@H]3COc3ccc(F)cc3F)cc21
0.0152 | > 50 | 0.0123 | > 50 | 9.12 | 2.5 | O=C1C(=O)N(Cc2ccc(OCCF)cc2)c2ccc(S(=O)(=O)N3CCC[C@H]3COc3ccc(F)cc3F)cc21
0.0134 | > 20 | 0.0153 | > 50 | 4.7 | 1.06 | O=C1C(=O)N(Cc2cn(CCF)nn2)c2ccc(S(=O)(=O)N3CC[C@H]3COc3ccc(F)cc3F)cc21
– | – | – | – | – | 1.83 | O=C1Nc2ccc(S(=O)(=O)N3CCC[C@H]3COc3cccnc3)cc2C1=O
– | – | – | – | – | 0.65 | O=C1C(=O)N(Cc2ccccc2)c2ccc(S(=O)(=O)N3CCC[C@H]3COc3cccnc3)cc21
– | – | – | – | – | 9.57 | O=C1Nc2ccc(S(=O)(=O)N3CC[C@H]3COc3ccccc3)cc2C1=O
– | – | – | – | – | 2.8 | O=C1C(=O)N(Cc2ccccc2)c2ccc(S(=O)(=O)N3CC[C@H]3COc3ccccc3)cc21
– | – | – | – | – | 3.07 | COc1ccc(CN2C(=O)C(=O)c3cc(S(=O)(=O)N4CC[C@H]4COc4ccccc4)ccc32)cc1
– | – | – | – | – | 4.5 | O=C1C(=O)N(Cc2ccc(OCCF)cc2)c2ccc(S(=O)(=O)N3CCC[C@H]3COc3ccccc3)cc21
– | – | – | – | – | 7.67 | CN1C(=O)C(=O)c2cc(S(=O)(=O)N3CCC[C@H]3COc3ccccc3)ccc21
– | – | – | – | – | 3.25 | CN1C(=O)C(=O)c2cc(S(=O)(=O)N3CC[C@H]3COc3ccccc3)ccc21
– | – | – | – | – | 0.45 | COc1ccc(CN2C(=O)C(=O)c3cc(S(=O)(=O)N4CCC[C@H]4COc4cccnc4)ccc32)cc1
– | – | – | – | – | 3.67 | O=C1C(=O)N(Cc2ccccc2)c2ccc(S(=O)(=O)N3CCC[C@H]3COc3ccccc3)cc21
0.0122 | > 20 | 0.0124 | > 50 | 9.97 | 0.93 | O=C1C(=O)N(Cc2cn(CCF)nn2)c2ccc(S(=O)(=O)N3CCC[C@H]3COc3ccccc3)cc21
0.0108 | > 20 | 0.0116 | > 50 | 4.43 | 0.68 | O=C1C(=O)N(Cc2cn(CCF)nn2)c2ccc(S(=O)(=O)N3CCC[C@H]3COc3ccc(F)cc3F)cc21
– | – | – | – | – | 11.5 | O=C1Nc2ccc(S(=O)(=O)N3CCC[C@H]3COc3ccccc3)cc2C1=O

SMILES | IC50 (Caspase-3 [1]) [µM] | IC50 (Caspase-1) [µM] | IC50 (Caspase-7) [µM] | IC50 (Caspase-8) [µM] | IC50 (Caspase-6) [µM] | EC50 (Caspase-3 [2]) [µM]
O=C1C(=O)N(Cc2ccc(OCCF)cc2)c2ccc(S(=O)(=O)N3CC[C@H]3COc3cccnc3)cc21 | 0.0036 | > 10 | 0.0176 | > 50 | 8.7 | 0.38
COc1ccc(CN2C(=O)C(=O)c3cc(S(=O)(=O)N4CC[C@H]4COc4cccnc4)ccc32)cc1 | 0.0033 | > 15 | 0.0102 | > 50 | 9.2 | 0.45
O=C1C(=O)N(Cc2ccc(OCCF)cc2)c2ccc(S(=O)(=O)N3CCC[C@H]3COc3cccnc3)cc21 | 0.0031 | > 20 | 0.0113 | > 50 | 6.9 | 0.39
COc1ccc(CN2C(=O)C(=C(C#N)C#N)c3cc(S(=O)(=O)N4CC[C@H]4COc4cccnc4)ccc32)cc1 | 0.006 | > 36 | 0.05 | > 50 | 0.45 | –
O=C1C(=O)N(Cc2cn(CCF)nn2)c2ccc(S(=O)(=O)N3CC[C@H]3COc3cccnc3)cc21 | 0.0056 | > 20 | 0.0061 | > 50 | 7.75 | 0.42
O=C1C(=O)N(Cc2cn(CCF)nn2)c2ccc(S(=O)(=O)N3CCC[C@H]3COc3cccnc3)cc21 | 0.0045 | > 20 | – | > 50 | 13.4 | 0.35
CN1C(=O)C(=O)c2cc(S(=O)(=O)N3CCC[C@H]3COc3cccnc3)ccc21 | – | – | – | – | – | 1.8
